# T cruzi growth-1: blocks T. cruzi growth in NIH3T3 culture | T. cruzi beta-gal in NIH3T3, GalScreen luminescence, 90 h | inhibition, % at 8.34 µM | hit rate 5.9% among 77,000;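 active = mean inhibition above about 93%, with at least 55% of replicates each passing it, limit read from the data, passing the limit was not always enough; inconclusive = only one of those two conditions holds; inactive = neither condition holds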
# IDH1 R132H inh: IDH1 R132H (human) inhibition | hit rate 0.18% among 70,000 | inhibition, % at 10 µM | IDH1 R132H reductase, diaphorase/resazurin fluorescence, 60 min | O75874 | AID 624101; in the data active = inhibition above about 34%; inconclusive = no clear call, values can overlap the other calls; inactive = below about 11%;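 note: 0% = DMSO and 100% = no enzyme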
# Target sequence (O75874 whole entry R132H): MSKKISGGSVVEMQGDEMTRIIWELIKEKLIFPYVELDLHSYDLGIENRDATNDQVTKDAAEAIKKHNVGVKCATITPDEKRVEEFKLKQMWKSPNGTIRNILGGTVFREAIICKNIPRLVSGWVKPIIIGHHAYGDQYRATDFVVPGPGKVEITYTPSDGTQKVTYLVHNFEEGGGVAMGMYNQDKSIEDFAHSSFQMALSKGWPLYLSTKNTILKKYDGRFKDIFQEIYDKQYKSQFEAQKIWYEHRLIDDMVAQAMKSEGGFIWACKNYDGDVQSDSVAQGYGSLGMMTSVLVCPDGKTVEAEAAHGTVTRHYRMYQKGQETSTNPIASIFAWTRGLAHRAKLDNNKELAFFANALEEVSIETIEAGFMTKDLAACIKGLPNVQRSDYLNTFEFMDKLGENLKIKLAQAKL
# KDM4C inh: blocks human GASC-1 (KDM4C) demethylase activity; inhibition, % at 12.5 µM; Q9H3R0; GST-KDM4C 2-372, H3K9me3 peptide, LANCE TR-FRET; hit rate 0.15% among 96,000;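 active = mean replicate inhibition above about 25%, with at least 55% of replicates also reaching it, limit read from the data, passing the limit was not always enough; inconclusive = only one of those two conditions met; inactive = neither condition met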
#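 System: N-terminal GST-fused human GASC-1 (KDM4C) fragment, residues 2-372 / Amount: 10 nM GST-KDM4C in enzyme reaction / Also added: H3K9me3 peptide with Fe(II)/2OG / Times: 30 min demethylation and 1 h detection at room temperature / Signal: LANCE TR-FRET / Read-out basis: Fall in 671/618 emission ratio as inhibition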
# T cruzi growth-2: Trypanosoma cruzi proliferation inhibition; shares compounds with T cruzi growth-1; T. cruzi beta-gal in NIH3T3, GalScreen luminescence, 90 h; inhibition, % at 8.35 µM; hit rate 72% among 5,600; AID 651739;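 active = mean replicate inhibition above about 95% and at least 55% of replicates individually reaching it, limit read from the data; inconclusive = only one of the two criteria is met; inactive = neither criterion is met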
# T cruzi growth-3: Trypanosoma cruzi proliferation inhibition | shares compounds with T cruzi growth-1 | T. cruzi beta-gal in NIH3T3, GalScreen luminescence, 90 h | inhibition, % at 2.09 µM | hit rate 21% among 5,600 | AID 651740;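 active = mean inhibition above about 95%, with at least 55% of replicates also reaching it, limit read from the data; inconclusive = meets just one of the two conditions; inactive = meets neither condition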;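 note: plate controls were neutral control median for no effect and positive control median for full effect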
# NIH3T3 tox: NIH/3T3 (mouse) viability loss; hit rate 14% among 5,600; shares compounds with T cruzi growth-1; NIH/3T3 viability, CellTiter-Glo ATP luminescence, 90 h; AID 651742; cytotoxicity (signal decrease), % at 8.35 µM;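 active = mean signal decrease across replicates above about 35% based on untreated-well scatter, with enough replicates individually passing, limit read from the data; inconclusive = no rule stated though some were filed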;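 note: 0% = median of neutral control wells and 100% = median of positive control wells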
# NIH3T3 tox 2: kills mouse NIH/3T3 fibroblasts; AID 651744; NIH/3T3 viability, CellTiter-Glo ATP luminescence, 90 h; inhibition, % at 24.9 µM; hit rate 56% among 5,600; shares compounds with T cruzi growth-1;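 active = mean loss of cell viability signal at or above a set limit, and enough replicates individually reaching it; inconclusive = meets only the mean limit or only the replicate share; inactive = meets neither condition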;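 note: 0% = median of neutral control wells and 100% = median of positive control wells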
# An asterisk follows results filed as active; ? = inconclusive; · = no result shown. This excerpt belongs to a sample that is enriched for hits.
SMILES,T cruzi growth-1,IDH1 R132H inh,KDM4C inh,T cruzi growth-2,T cruzi growth-3,NIH3T3 tox,NIH3T3 tox 2
C[C@@H]1CN([C@H](C)CO)S(=O)(=O)c2ccc(C3=CCCCC3)cc2O[C@@H]1CN(C)CC1CC1,66.8,0.4,-0.8,·,·,·,·
COc1cccc(C#Cc2ccc([C@@H]3[C@@H](C#N)N(C(=O)C4CCC4)[C@@H]3CO)cc2)c1,102.0*,·,1.2,108.6*,60.9,23.4,10.1
C[C@@H]1CN([C@H](C)CO)S(=O)(=O)c2ccc(C#Cc3ccc(F)cc3)cc2O[C@@H]1CN(C)S(C)(=O)=O,?,1.2,0.1,?,59.1,46.4*,65.6*
C[C@@H]1CN([C@@H](C)CO)S(=O)(=O)c2ccc(Br)cc2O[C@H]1CN(C)C(=O)C1CCCCC1,73.8,-0.5,-1.1,·,·,·,·
C[C@@H]1CN([C@@H](C)CO)S(=O)(=O)c2ccc(C3=CCCC3)cc2O[C@@H]1CN(C)C(=O)Nc1ccc2c(c1)OCO2,81.2,1.3,1.1,·,·,·,·
CN1c2ccc(-c3ccccc3F)cc2[C@H]2[C@H](CCN2C(=O)Nc2ccc(F)cc2)[C@H]1CO,?,·,-0.6,111.1*,93.6,-14.8,45.4*
CC(C)CC#Cc1ccc2c(c1)O[C@H](CN(C)Cc1ccccc1F)[C@H](C)CN([C@H](C)CO)S2(=O)=O,?,0.1,-0.9,97.8*,112.8*,-8.7,105.4*
N#C[C@@H]1[C@H](c2ccc(C3=CCCCC3)cc2)[C@H](CO)N1C(=O)c1cccc(F)c1,?,·,-2.4,107.3*,79.7,12.0,24.3*
CC(C)NC(=O)Nc1ccc2c(c1)CC(=O)N([C@H](C)CO)C[C@@H](C)[C@@H](CN(C)C(=O)Nc1ccc(C(F)(F)F)cc1)O2,·,·,0.3,·,·,·,·
CN1c2ccc(Br)cc2[C@@H]2[C@@H](CCN2S(=O)(=O)c2ccccc2F)[C@H]1CO,58.3,·,0.7,·,·,·,·
C[C@@H]1CN([C@@H](C)CO)S(=O)(=O)c2ccc(-c3ccncc3)cc2O[C@H]1CN(C)Cc1ccccn1,114.1*,-0.3,3.8,105.3*,102.7*,32.5,36.0*
COCCN=c1c([N+](=O)[O-])nn(-c2ccccc2)n1O,·,-0.4,·,·,·,·,·
C[C@H]1CN([C@@H](C)CO)C(=O)c2cc(C#CC3CC3)cnc2O[C@@H]1CN(C)C(=O)CC1CC1,20.3,-1.1,-0.7,·,·,·,·
C[C@@H]1CN([C@@H](C)CO)S(=O)(=O)c2ccc(C#Cc3ccccc3F)cc2O[C@@H]1CN(C)C(=O)Cc1ccccc1,120.1*,0.3,-4.3,101.8*,98.6*,31.7,78.4*
N#Cc1cccc(-c2ccc([C@@H]3[C@@H](CO)N4CCCCN(C(=O)Nc5ccc(F)cc5)C[C@H]34)cc2)c1,92.7,·,0.8,·,·,·,·
C[C@@H]1CCCCO[C@H](CN(C)C(=O)Nc2cccc3ccccc23)[C@@H](C)CN([C@H](C)CO)C(=O)c2cc(NS(C)(=O)=O)ccc2O1,29.1,-0.3,1.1,·,·,·,·
C[C@@H]1CN([C@H](C)CO)C(=O)c2cc(NS(=O)(=O)c3ccc(Cl)cc3)ccc2O[C@@H](C)CCCCO[C@@H]1CN(C)S(=O)(=O)c1ccc(Cl)cc1,?,·,-0.8,99.7*,112.0*,-13.0,?
N#C[C@@H]1[C@@H](c2ccc(C#CC3CC3)cc2)[C@H](CO)N1C(=O)c1cccc(F)c1,97.4*,·,0.7,105.2*,110.0*,20.4,12.3
COCCNC[C@@H]1[C@@H](c2ccccc2)[C@@H](CO)N1c1nc(C)c(C)s1,87.2,·,-1.5,·,·,·,·
C[C@H](CO)N1C[C@H](C)[C@@H](CN(C)Cc2ccc(C(=O)Nc3ccccc3N)cc2)Oc2ccc(NS(C)(=O)=O)cc2C1=O,89.7,-0.3,-1.1,·,·,·,·
C[C@@H]1CN([C@H](C)CO)C(=O)c2cc(C#CCN(C)C)cnc2O[C@@H]1CN(C)Cc1ccc(-c2ccccc2)cc1,62.6,-2.4,0.3,·,·,·,·
O=C(C[C@@H]1CC[C@H]2[C@@H](COC[C@@H](O)CN2Cc2ccc(F)cc2)O1)NCc1ccccc1Cl,8.3,·,1.6,·,·,·,·
C[C@H]1CN([C@@H](C)CO)C(=O)c2cccc(NC(=O)C3CC3)c2O[C@H]1CN(C)S(=O)(=O)c1cccs1,·,·,-0.2,·,·,·,·
COc1cccc(NC(=O)N(C)C[C@H]2Oc3cc(C#Cc4ccc(F)cc4)ccc3S(=O)(=O)N([C@@H](C)CO)C[C@@H]2C)c1,?,·,-4.1,98.7*,107.7*,7.7,51.8*
O=C(C[C@@H]1C[C@H]2c3cc(NS(=O)(=O)c4ccccc4)ccc3O[C@H]2[C@H](CO)O1)N1CCCCC1,104.5*,6.6,5.8,59.5,35.9,24.0,39.5*
SMILES,T cruzi growth-1,IDH1 R132H inh,KDM4C inh,T cruzi growth-2,T cruzi growth-3,NIH3T3 tox,NIH3T3 tox 2
COc1ccc(-c2ccccc2[C@H]2[C@@H](CO)N(C(=O)C3CCCC3)[C@H]2C#N)cc1,·,·,0.1,·,·,·,·
C[C@@H]1CN([C@@H](C)CO)C(=O)c2cccc(N(C)C)c2O[C@@H]1CN(C)Cc1ccc(C(F)(F)F)cc1,104.1*,-0.2,-0.5,-25.4,4.2,20.1,?
OC[C@H]1[C@@H](c2ccc(-c3cccc(F)c3)cc2)[C@@H]2CN(Cc3cncnc3)CCCCN12,58.9,·,-1.5,·,·,·,·
C[C@H](CO)N1C[C@H](C)[C@H](CN(C)Cc2ccc3c(c2)OCCO3)OCc2cnnn2CCCC1=O,33.0,0.4,2.0,·,·,·,·
COc1ccccc1C#Cc1ccc2c(c1)O[C@@H](CN(C)Cc1ccncc1)[C@@H](C)CN([C@@H](C)CO)S2(=O)=O,123.0*,-0.3,12.1,101.1*,100.6*,10.1,40.1*
CC(C)OC(=O)CSc1nc2c(cc1C#N)CCCCC2,·,-0.2,·,·,·,·,·
Cc1ccc(-c2ccc3c(c2)O[C@H](CN(C)C(=O)NC(C)C)[C@@H](C)CN([C@@H](C)CO)S3(=O)=O)cc1,26.7,1.0,-0.4,·,·,·,·
C[C@@H]1CN([C@@H](C)CO)C(=O)Cc2cc(NC(=O)Nc3ccc(C(F)(F)F)cc3)ccc2O[C@H]1CN(C)C(=O)Nc1ccc2c(c1)OCO2,·,·,-0.1,·,·,·,·
CC(=O)NC[C@H]1[C@H](c2ccc(C3=CCCC3)cc2)[C@H](CO)N1C(=O)NC(C)C,-20.6,·,1.9,·,·,·,·
COc1cc(CO)cc(I)c1OCc1cccc([N+](=O)[O-])c1,·,-0.4,·,·,·,·,·

# Screening data: PubChem BioAssay, Broad Institute
